Test results from ChEMBL document CHEMBL1154391, “Novel thienopyrimidine and thiazolopyrimidine kinase inhibitors with activity against Tie-2 in vitro and in vivo” (Bioorg Med Chem Lett, 2009).
≈ marks a conversion by molar mass, not a printed value. Each block holds one compound with its values, some of them ahead of it. Calls of active or inactive are those of the source. The rule behind the calls is not given here.

Columns and labels:
Rattus norvegicus [1] = assay: Hypotensive activity in rat assessed as VEGF-induced reduction in blood pressure at 20 mg/kg, iv; type: functional, organism-based; design: dose 20 mg/kg
Method in brief: (§1)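 Male Alderley Park rats anaesthetised with α-chloralose iv, maintained with thiopentone ip. Carotid artery cannulated for blood pressure recording by pressure transducer. Jugular vein cannulated for bolus VEGF or Ang-1 in 0.85% NaCl. Ang-1 was baculovirus/insect-cell expressed, 40–60 µg per batch, adjusted to give a 10–20 mmHg fall. Compound or vehicle given iv (25% w/v hydroxypropyl-β-cyclodextrin, Sorensen phosphate pH 5.5).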

[2] = (§2) Protein binding in rat plasma; type: ADME, cell-free; conditions: read-out: PPB (converted)
Angiopoietin-1 receptor [3] = molecular target: T1, Angiopoietin-1 receptor (Homo sapiens, UniProt Q02763); assay: Inhibition of Tie-2 phosphorylation by cell based assay
Rattus norvegicus [4] = assay: Hypotensive activity in rat assessed as reversal of angiopoietin-1-induced reduction in blood pressure at 20 mg/kg, iv; type: functional, organism-based; design: dose 20 mg/kg; method in brief: as §1
[5] = Aqueous solubility at pH 7
[6] = Volume of distribution at steady state in rat at 2 mg/kg, iv and 5 mg/kg, po; type: ADME, organism-based; conditions: in vivo, read-out: Vdss
[7] = Bioavailability in rat at 2 mg/kg, iv and 5 mg/kg, po; type: ADME, organism-based; conditions: in vivo
Plasma = assay: as §2; type: ADME, cell-free
[8] = Clearance in rat at 2 mg/kg, iv and 5 mg/kg, po; type: ADME, organism-based; conditions: in vivo
[9] = Lipophilicity, log D of the compound; conditions: octanol/water
[10] = Half life in rat at 5 mg/kg, po; type: ADME, organism-based; design: dose 5 mg/kg, route oral; conditions: in vivo
Angiopoietin-1 receptor [11] = molecular target: T1, Angiopoietin-1 receptor; assay: Inhibition of Tie-2
[12] = molecular target: Vascular endothelial growth factor receptor 1 (Homo sapiens) (UniProt P17948); assay: Inhibition of Flt-1
[13] = molecular target: Vascular endothelial growth factor receptor 2 (Homo sapiens) (UniProt P35968); assay: Inhibition of FLt
[14] = Cmax in rat at 1 mg/kg, po; type: ADME, organism-based; design: dose 1 mg/kg, route oral; conditions: in vivo

T1 sequence (Q02763 whole entry): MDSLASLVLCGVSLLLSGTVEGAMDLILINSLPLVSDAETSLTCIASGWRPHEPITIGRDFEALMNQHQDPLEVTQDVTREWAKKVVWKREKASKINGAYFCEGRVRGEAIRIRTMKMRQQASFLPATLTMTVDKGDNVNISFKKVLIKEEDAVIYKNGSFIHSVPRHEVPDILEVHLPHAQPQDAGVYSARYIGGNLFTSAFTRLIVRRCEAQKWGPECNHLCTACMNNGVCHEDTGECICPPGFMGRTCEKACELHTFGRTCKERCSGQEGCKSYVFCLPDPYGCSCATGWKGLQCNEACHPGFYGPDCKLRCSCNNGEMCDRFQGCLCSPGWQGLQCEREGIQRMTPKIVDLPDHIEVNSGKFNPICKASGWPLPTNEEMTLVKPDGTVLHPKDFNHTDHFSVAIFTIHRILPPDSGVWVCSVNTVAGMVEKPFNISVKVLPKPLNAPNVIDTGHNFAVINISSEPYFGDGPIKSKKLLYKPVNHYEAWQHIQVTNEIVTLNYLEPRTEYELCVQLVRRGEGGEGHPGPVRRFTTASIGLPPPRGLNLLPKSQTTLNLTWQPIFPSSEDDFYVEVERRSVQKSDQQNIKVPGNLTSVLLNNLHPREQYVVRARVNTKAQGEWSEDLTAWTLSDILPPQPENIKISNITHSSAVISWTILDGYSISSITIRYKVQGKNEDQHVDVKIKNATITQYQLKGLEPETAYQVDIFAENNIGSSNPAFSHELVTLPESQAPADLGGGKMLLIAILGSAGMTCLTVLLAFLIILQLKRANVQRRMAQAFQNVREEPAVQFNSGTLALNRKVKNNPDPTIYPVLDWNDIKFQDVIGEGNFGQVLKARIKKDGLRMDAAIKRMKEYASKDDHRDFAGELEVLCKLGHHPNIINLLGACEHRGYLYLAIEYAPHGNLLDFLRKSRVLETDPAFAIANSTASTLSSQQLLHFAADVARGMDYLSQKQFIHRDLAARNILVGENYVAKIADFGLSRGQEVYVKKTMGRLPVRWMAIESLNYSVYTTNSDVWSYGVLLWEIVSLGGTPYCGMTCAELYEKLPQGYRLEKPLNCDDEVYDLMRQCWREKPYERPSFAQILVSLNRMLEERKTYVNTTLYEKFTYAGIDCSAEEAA
Chain of Vascular endothelial growth factor receptor 1 (Homo sapiens) (P17948 whole entry, looked up): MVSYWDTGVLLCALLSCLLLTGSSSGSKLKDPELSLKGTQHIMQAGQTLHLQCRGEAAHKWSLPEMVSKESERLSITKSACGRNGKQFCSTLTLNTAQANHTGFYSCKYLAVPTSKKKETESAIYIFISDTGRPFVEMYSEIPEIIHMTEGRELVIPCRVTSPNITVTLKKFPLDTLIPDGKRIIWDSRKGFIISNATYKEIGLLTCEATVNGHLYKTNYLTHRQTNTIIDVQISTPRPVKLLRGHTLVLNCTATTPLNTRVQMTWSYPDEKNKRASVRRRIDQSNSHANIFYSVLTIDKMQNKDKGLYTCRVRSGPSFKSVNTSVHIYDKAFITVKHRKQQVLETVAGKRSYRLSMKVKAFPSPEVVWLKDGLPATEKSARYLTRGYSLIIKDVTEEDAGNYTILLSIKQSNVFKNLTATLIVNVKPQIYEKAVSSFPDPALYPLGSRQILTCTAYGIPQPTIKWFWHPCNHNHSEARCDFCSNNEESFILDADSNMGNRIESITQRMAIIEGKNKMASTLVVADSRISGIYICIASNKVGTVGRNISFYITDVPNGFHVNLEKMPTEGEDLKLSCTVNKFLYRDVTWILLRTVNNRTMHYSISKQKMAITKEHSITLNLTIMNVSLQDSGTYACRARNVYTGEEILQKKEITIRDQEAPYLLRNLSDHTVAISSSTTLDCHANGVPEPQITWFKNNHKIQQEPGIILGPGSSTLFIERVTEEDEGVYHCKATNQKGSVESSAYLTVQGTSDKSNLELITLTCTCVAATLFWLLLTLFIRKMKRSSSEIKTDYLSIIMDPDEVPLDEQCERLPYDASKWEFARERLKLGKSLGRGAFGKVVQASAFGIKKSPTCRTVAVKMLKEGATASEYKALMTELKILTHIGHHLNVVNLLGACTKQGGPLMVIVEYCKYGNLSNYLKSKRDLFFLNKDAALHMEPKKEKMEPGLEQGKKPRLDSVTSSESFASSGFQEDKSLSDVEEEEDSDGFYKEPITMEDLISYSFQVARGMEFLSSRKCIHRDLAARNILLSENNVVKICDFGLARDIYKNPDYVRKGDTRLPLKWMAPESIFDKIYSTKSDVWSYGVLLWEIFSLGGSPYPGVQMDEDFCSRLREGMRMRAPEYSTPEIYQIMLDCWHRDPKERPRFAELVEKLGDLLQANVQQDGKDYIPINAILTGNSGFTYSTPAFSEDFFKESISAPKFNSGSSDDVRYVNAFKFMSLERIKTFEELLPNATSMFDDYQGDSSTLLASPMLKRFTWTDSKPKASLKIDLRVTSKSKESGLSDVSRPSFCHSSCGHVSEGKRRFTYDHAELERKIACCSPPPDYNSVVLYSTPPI

fraction unbound [2]: 0.058 | IC50 (Angiopoietin-1 receptor [3]): 0.44 µM
Compound: Nc1ncnc2sc(-c3c(-c4ccccc4)ncn3Cc3ccccc3N3CCOCC3)nc12
Activity (Rattus norvegicus [1]): inactive | Activity (Rattus norvegicus [4]): Active

fraction unbound [2]: 0.2 | IC50 (Angiopoietin-1 receptor [3]): 0.37 µM
Compound: Nc1ncnc2sc(-c3c(-c4ccccc4)ncn3C[C@H]3CCCO3)nc12

fraction unbound [2]: 0.016
Compound: Nc1ncnc2sc(-c3c(-c4ccccc4)ncn3CC3CCCCC3)nc12

solubility [5]: 171 µM (≈ 55.1 µg/mL) | IC50 (Angiopoietin-1 receptor [3]): 3 µM
Compound: CCn1cnc(-c2ccccc2)c1-c1nc2c(N)ncnc2s1

solubility [5]: 70 µM (≈ 24.5 µg/mL) | fraction unbound [2]: 0.059 | IC50 (Angiopoietin-1 receptor [3]): 0.49 µM
Compound: CC(C)Cn1cnc(-c2ccccc2)c1-c1nc2c(N)ncnc2s1

IC50 (Angiopoietin-1 receptor [3]): 1.4 µM
Compound: Cc1ccc(Sc2cccc(-c3ncn(C)c3-c3cc4c(N)ncnc4s3)c2)cc1

IC50 (Angiopoietin-1 receptor [3]): 1.4 µM
Compound: Cn1cnc(-c2cccc(NC(=O)Nc3ccccc3)c2)c1-c1cc2c(N)ncnc2s1

IC50 (Angiopoietin-1 receptor [3]): 0.07 µM
Compound: Cn1cnc(-c2cccc(NC(=O)Nc3cc(C(F)(F)F)ccc3F)c2)c1-c1cc2c(N)ncnc2s1

Vd [6]: 1.2 L/kg | bioavailability [7]: > 100% | solubility [5]: 160 µM (≈ 49.3 µg/mL) | fraction unbound [2]: 0.052 | PPB (Plasma): 94.6% | clearance [8]: 30.1 mL/min/kg | logD [9]: 2.7 | half-life [10]: 1.6 h | IC50 (Angiopoietin-1 receptor [11]): 20 µM
Compound: Cn1cnc(-c2ccccc2)c1-c1nc2c(N)ncnc2s1

Vd [6]: 1.4 L/kg | bioavailability [7]: > 100% | IC50 [12]: 10 µM | fraction unbound [2]: 0.045 | clearance [8]: 39 mL/min/kg | IC50 [13]: 22 µM | half-life [10]: 1.8 h | IC50 (Angiopoietin-1 receptor [3]): 1.8 µM | IC50 (Angiopoietin-1 receptor [11]): 34 µM
Compound: Cn1cnc(-c2ccccc2)c1-c1cc2c(N)ncnc2s1

Cmax [14]: 9 nM | IC50 (Angiopoietin-1 receptor [3]): 0.34 µM
Compound: Cc1cc(NC(=O)Nc2cccc(-c3ncn(C)c3-c3cc4c(N)ncnc4s3)c2)on1
